Assay outcomes from PubChem.
DENV2 CPE rescue – inhibitors of DENV2 cytopathic effect | DENV2-infected cells, cytopathic effect rescue, plate reader | CPE inhibition, % at 9.99 µM | 1.7% of 350,000 active | AID 651640; in the data active means CPE inhibition above about 20%, passing the limit was not always enough; inconclusive means no clear call, values can overlap the other calls; tested in BHK-21 cells
PGC1a acetyl inh – modulators of PGC1a acetylation; U2OS PGC1a acetylation, AlphaScreen anti-acetyl-lysine; with virally co-expressed GCN5 acetyltransferase; inhibition, % at 15.6 µM; 0.17% of 350,000 active;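 active means every replicate shows inhibition of at least 40%; inconclusive means mean inhibition at least 40% but some replicate below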
PglD DTNB – blocks C. jejuni PglD acetyltransferase activity. inhibition, % at 12.5 µM. purified PglD enzyme, DTNB colorimetric CoA detection. 0.098% of 360,000 active. AID 602405; in the data active means inhibition above about 16%, passing the limit was not always enough; inconclusive means no clear call, values can overlap the other calls
Ecoli rRNA inh – selective bacterial rRNA inhibition in E. coli; E. coli WT GFP vs humanized-ribosome RFP mutants, fluorescence, 24 h; active compounds read low; DMSO median 0, no signal -100; GFP signal change (wild-type ribosome), % (concentration not given with the values); 1.6% of 350,000 active;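 active means significant combined selectivity score with lowered wild-type GFP, culture density cut under 30%, mutant RFP and density less affected; inactive means any of these conditions unmet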
FN deposit inh – fibronectin deposition inhibition; AH1F fibroblasts, Alexa488-fibronectin deposition fluorescence, overnight; inhibition, % at 12.6 µM; 0.086% of 350,000 active; AID 743247;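 active means mean inhibition across replicates of 30% or more, regardless of how many single replicates reach that level; inconclusive means mean under 30% yet at least half of replicates reach 30%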
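Assay system: AH1F fibroblasts assembling fluorescent fibronectin matrix; Amount: 10000 AH1F cells per well; Buffer or medium: DMEM, 2% serum; Probe or stimulus: Alexa488-fibronectin, 24 nM final in well; Doses: single compound dose, delivered by pin transfer; Incubation: 1 h adhesion, overnight exposure; Measured by: fluorescence 485/525 nm; Read-out: fibronectin deposition inhibition.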
Env fusion inh – blocks HIV Env-driven cell-cell fusion; HeLa-JRFL Env/CEM21 cell fusion, luciferase; inhibition, % at 12.3 µM; 1.1% of 360,000 active; AID 651610;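 active means mean replicate inhibition score of at least 50 and every replicate individually at or above 50; inconclusive means only one of the two criteria met; inactive means mean below 50 and not all replicates reaching 50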
Of the large screens only hits and unclear results are named; the others gave an inactive call; ! = not active in a repeat; [ ] = another dose, or the depositor's remark. In the library only some 3.5% were active in any assay of this set; here they are far more common.

Cc1nc(N=Nc2ccc(O)cc2)n[nH]1	none (no result: PglD DTNB)
COC(=O)[C@]12C[C@H](CC(=O)N3CCCC3)C(=O)N(Cc3ccc4c(c3)OCO4)C1=C[C@H](COCc1ccccc1)O[C@@H]2C	none (no result: PGC1a acetyl inh, PglD DTNB)
C[C@@H]1CN([C@@H](C)CO)S(=O)(=O)c2ccc(-c3ccc(C(=O)N(C)C)cc3)cc2O[C@@H]1CN(C)C(=O)C1CCOCC1	none (no result: FN deposit inh)
CC1=CC2=NC(=O)/C(=C/c3cccn3Cc3ccccc3)C(=N)N2O1	Ecoli rRNA inh -34.9
C[C@@H]1CN([C@@H](C)CO)C(=O)c2cc(NC(=O)Nc3cccc4ccccc34)ccc2O[C@@H](C)CCCCO[C@H]1CN(C)C(=O)c1ccccc1	Env fusion inh 60.7[16.7 µM] (no result: FN deposit inh)
COc1ccc(CCC(=O)NNC(=S)NCc2ccc(F)cc2)cc1	Ecoli rRNA inh -29 (no result: DENV2 CPE rescue, PglD DTNB)
CCOC(=O)N1CCN(S(=O)(=O)c2ccc(C(=O)NNc3nc4c(C)cc(C)cc4s3)cc2)CC1	none (no result: Ecoli rRNA inh)
O=C(NC1CCCC1)N1CC2(C1)[C@H](c1ccccc1)[C@H](CO)N2S(=O)(=O)Cc1ccccc1	none (no result: PglD DTNB, Env fusion inh)
CNC[C@@H]1Oc2ccc(NS(=O)(=O)c3ccccc3)cc2CC(=O)N([C@H](C)CO)C[C@H]1C	none (no result: FN deposit inh)
NC(c1csc(NC(=O)Nc2ccccc2)n1)C1CCCCC1 (centres undefined)	Env fusion inh 57
COc1cc2c(OC(C)=O)c3c(c(-c4ccc5c(c4)OCO5)c2cc1OC)C(=O)OC3	DENV2 CPE rescue inconclusive (no result: Ecoli rRNA inh, FN deposit inh, Env fusion inh)
O=C(COC(=O)CN1C(=O)NC2(CCCC2)C1=O)Nc1ccccc1C(F)(F)F	none (no result: PGC1a acetyl inh)
CCCN1C[C@H](C)[C@@H](OC)CN(C)C(=O)c2cc(NS(=O)(=O)c3cn(C)cn3)ccc2OC[C@H]1C	none (no result: DENV2 CPE rescue, Env fusion inh)
COc1cc2c(O)c3c(c(-c4ccc5c(c4)OCO5)c2cc1OC)C(=O)OC3	Env fusion inh 63 (no result: DENV2 CPE rescue, Ecoli rRNA inh)
C[C@@H]1CN([C@H](C)CO)C(=O)c2cc(C#CCc3ccccc3)cnc2O[C@H]1CN(C)C(=O)Cc1cccnc1	none (no result: PglD DTNB, FN deposit inh, Env fusion inh)
COc1cc(Cn2c(-c3nonc3N)nc3ccccc32)ccc1C	Env fusion inh 60 (no result: DENV2 CPE rescue, PGC1a acetyl inh, Ecoli rRNA inh)
C[C@H]1CN([C@@H](C)CO)C(=O)c2c(c3ccccc3n2C)-c2ccccc2CO[C@H]1CN(C)S(=O)(=O)Cc1ccccc1	none
C[C@@H]1CN([C@@H](C)CO)S(=O)(=O)c2ccc(C3=CCCC3)cc2O[C@H]1CN(C)Cc1ccncc1	none
C=CCNc1nc(C(=O)OCC(=O)NCc2ccccc2OC)cs1	DENV2 CPE rescue 66
COc1ccc(CCNC(=O)COC(=O)c2cccn2C)cc1	Env fusion inh 78 (no result: FN deposit inh)
COc1ccc(NS(=O)(=O)c2cccc(NC(=O)c3ccc(Cl)nc3)c2)cc1	Ecoli rRNA inh -25 (no result: PGC1a acetyl inh, PglD DTNB, FN deposit inh)
Clc1cccc(Cl)c1CSc1nnc(-c2ccncc2)s1	DENV2 CPE rescue 70.1 (no result: PglD DTNB)
CC(C)(C)c1ccc(C(=O)Nc2ccc(Cl)cc2)cc1	none (no result: PGC1a acetyl inh, PglD DTNB, Env fusion inh)
COc1ccccc1C#Cc1ccc2c(c1)[C@H]1[C@H](CCN1C(=O)c1ccncc1)[C@H](CO)N2	DENV2 CPE rescue 36 (no result: Ecoli rRNA inh, FN deposit inh, Env fusion inh)
Nc1cccc2nsnc12	none
Cc1cc(C(=O)N2CCCC(C(=O)c3ccc(Cl)cc3C)C2)no1 (centres undefined)	Env fusion inh 61.0 (no result: FN deposit inh)
CNC(=O)C[C@H]1CC[C@H]2[C@H](COc3ccc(NC(=O)Nc4cc(C)cc(C)c4)cc3C(=O)N2C)O1	DENV2 CPE rescue 46
CC(C)C[C@@]12C(=O)N(c3cccc(Cl)c3)C(=O)N1[C@H](c1ccc(F)cc1)[C@@H]1C(=O)N(C3CCCCC3)C(=O)[C@@H]12	none (no result: PGC1a acetyl inh)
C[C@@H]1CN([C@H](C)CO)C(=O)CCCn2cc(nn2)CO[C@H]1CN(C)Cc1ccc(Oc2ccccc2)cc1	none
CC[N+](CC)(CC)CCCCOc1ccc2c(c1)C(=O)c1cc(OCCCC[N+](CC)(CC)CC)ccc1-2	Ecoli rRNA inh -54
CO[C@H]1CN(C)C(=O)c2cc(NC(=O)C3CCCCC3)ccc2OC[C@@H](C)N(Cc2nccs2)C[C@@H]1C	none
CC=Cc1ccc2n(c1=O)C[C@H]1[C@H](CO)[C@@H](C(=O)N(C)C)N(CC3CCCCC3)[C@@H]21 (mixture of isomers)	none (no result: FN deposit inh, Env fusion inh)
COc1ccc(NC(=O)Nc2ccc3c(c2)C(=O)N([C@@H](C)CO)C[C@@H](C)[C@H](CN(C)S(=O)(=O)c2cccs2)OCCCC[C@@H](C)O3)cc1	none (no result: FN deposit inh)
Cc1ccc(S(=O)(=O)/N=C2\C=C(Nc3cccc(C(=O)O)c3)C(=O)c3ccccc32)cc1	none
Cn1nnnc1Sc1ncnc2scc(-c3ccccc3C(F)(F)F)c12	Ecoli rRNA inh -18
C[C@@H]1CCCCO[C@H](CN(C)C(=O)Nc2ccc3c(c2)OCO3)[C@H](C)CN([C@H](C)CO)C(=O)c2cc(NC(=O)NC3CCCCC3)ccc2O1	DENV2 CPE rescue 41.1 (no result: FN deposit inh)
COc1ccc(S(=O)(=O)Nc2cccc3c2O[C@@H](CN(C)C(=O)Nc2c(C)noc2C)[C@@H](C)CN([C@@H](C)CO)C3=O)cc1	DENV2 CPE rescue 26 (no result: FN deposit inh, Env fusion inh)
O=C(CNCc1ccc(Cl)cc1)Nc1ccc(C(=O)N2CCCCCC2)cc1	Ecoli rRNA inh -30
O=S(=O)(c1ccc(F)cc1)N1CC[C@@H]2[C@H]1c1cc(-c3ccc(F)cc3)ccc1N[C@@H]2CO	DENV2 CPE rescue 86 (no result: Env fusion inh)
CNc1cccnc1C=NNC(N)=S	Env fusion inh 81.4 (no result: PglD DTNB)
Cc1cc(C(=O)Nc2sc3c(c2C#N)CCCC3)no1	Ecoli rRNA inh -31 (no result: FN deposit inh, Env fusion inh)
CSc1cccc(NC(=O)CCNC(=O)c2ccco2)c1	none (no result: PglD DTNB)
O=CN1CCN(C(C(=O)NC2CCCCC2)c2ccc(Cl)cc2)CC1 (centres undefined)	none
Nc1c(C(=O)c2ccccc2)sc2nsc(SCCN3CCOCC3)c12	Ecoli rRNA inh -27.1
C[C@H](CO)N1C[C@H](C)[C@H](CN(C)C(=O)C2CCCCC2)OCCCC[C@H](C)Oc2ccc(NC(=O)Nc3ccccc3)cc2C1=O	Env fusion inh 60[16.7 µM]
O=C(N/N=C/c1cc2c(cc1Cl)OCO2)c1ccncc1	none (no result: DENV2 CPE rescue, PGC1a acetyl inh, PglD DTNB, Ecoli rRNA inh, FN deposit inh)
CC=Cc1ccc2n(c1=O)C[C@H]1[C@H](CO)[C@@H](C(=O)N(C)C)N(CCC(F)(F)F)[C@@H]21 (mixture of isomers)	none (no result: PGC1a acetyl inh, FN deposit inh)
CC1=CC(=O)[C@@H](O)[C@@H](c2ccccc2Br)N1C	FN deposit inh active
O=c1cnnc(N/N=C/c2ccc3c(c2)OCO3)[nH]1	Env fusion inh 55
O=C(O)c1ccc(N/N=C/c2ccc3c(c2)OCO3)cc1	Env fusion inh 70 (no result: PglD DTNB)
